Source: ChEMBL document CHEMBL4765236, “Insights into the Antimicrobial Activity and Cytotoxicity of Engineered α-Helical Peptide Amphiphiles” (J Med Chem, 2016)
Calls of active or inactive are those of the source. The rule behind the calls is not given here.

Columns and labels:
HepG2 [1] = assay: Induction of cell cycle arrest in human HepG2 cells assessed as accumulation at sub-G1 phase at 64 uM incubated for 24 hrs by annexin-V/FITC staining-based FACS flow cytometry analysis (reference value: 0.07%); type: functional
HepG2 [2] = assay: Induction of cell cycle arrest in human HepG2 cells assessed as accumulation at S phase at 64 uM incubated for 24 hrs by annexin-V/FITC staining-based FACS flow cytometry analysis (reference value: 20.51 %); type: functional
Staphylococcus aureus [3] = assay: Induction of morphological changes in Staphylococcus aureus ATCC 29213 assessed as intracellular changes at 1 times MIC after 60 mins by TEM analysis; type: functional, organism-based
Escherichia coli [4] = assay: Induction of morphological changes in Escherichia coli O157:H7 CICC 21530 assessed as intracellular changes at 1 times MIC after 60 mins by TEM analysis; type: functional, organism-based
HepG2 [5] = assay: Induction of cell cycle arrest in human HepG2 cells assessed as accumulation at G2/M phase at 64 uM incubated for 24 hrs by annexin-V/FITC staining-based FACS flow cytometry analysis (reference value: 28.75 %); type: functional
Cell membrane [6] = assay: Induction of cell membrane disruption in Escherichia coli O157:H7 CICC 21530 assessed as propidium iodide-positive cells at 1 times MIC measured after 30 mins by flow cytometry analysis (reference value: 5.7 %); type: subcellular
Escherichia coli [7] = assay: Induction of morphological changes in Escherichia coli O157:H7 CICC 21530 assessed as membrane stunting at 1 times MIC after 60 mins by SEM analysis; type: functional, organism-based
Cell membrane [8] = assay: Induction of outer membrane permeabilization in Escherichia coli O157:H7 CICC 21530 assessed as increase in fluorescence intensity at 7.5 uM by NPN-dye based fluorescence assay; type: subcellular
HepG2 [9] = assay: Induction of cell cycle arrest in human HepG2 cells assessed as accumulation at sub-G1 phase at 32 uM incubated for 24 hrs by annexin-V/FITC staining-based FACS flow cytometry analysis (reference value: 0.07%); type: functional
Staphylococcus aureus [10] = assay: Induction of morphological changes in Staphylococcus aureus ATCC 29213 assessed as membrane stunting at 1 times MIC after 60 mins by SEM analysis; type: functional, organism-based
How it was run: (§1)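 S. aureus grown to exponential phase in MHB at 37 °C with shaking at 220 rpm. Cells washed twice in PBS, resuspended to OD600 0.2, then exposed to peptide at 1× MIC for 60 min at 37 °C; untreated cells served as control. Cells were pelleted, PBS-washed, fixed overnight in 2.5% glutaraldehyde at 4 °C, dehydrated through graded ethanol then tert-butanol, and imaged by SEM.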

Escherichia coli [11] = assay: Induction of morphological changes in Escherichia coli O157:H7 CICC 21530 assessed as membrane creeping at 1 times MIC after 60 mins by SEM analysis; type: functional, organism-based
Staphylococcus aureus [12] = assay: Induction of morphological changes in Staphylococcus aureus ATCC 29213 assessed as membrane destruction at 1 times MIC after 60 mins by SEM analysis; type: functional, organism-based; how it was run: as §1
Staphylococcus aureus [13] = assay: Induction of morphological changes in Staphylococcus aureus ATCC 29213 assessed as membrane blebbing at 1 times MIC after 60 mins by SEM analysis; type: functional, organism-based; how it was run: as §1
HepG2 [14] = assay: Induction of cell cycle arrest in human HepG2 cells assessed as accumulation at Go/G1 phase at 32 uM incubated for 24 hrs by annexin-V/FITC staining-based FACS flow cytometry analysis (reference value: 54.61 %); type: functional
Cell membrane [15] = assay: Induction of cell membrane disruption in Escherichia coli O157:H7 CICC 21530 assessed as propidium iodide-positive cells measured after 30 mins by flow cytometry analysis; type: subcellular
HepG2 [16] = assay: Induction of ROS generation in human HepG2 cells assessed as increase in fluorescence intensity up to 32 uM incubated for 8 hrs by DCFH-DA staining-based fluorescence analysis; type: functional, cell-based; conditions: dose microM <=32, time 8.0 hrs
HepG2 [17] = assay: Induction of cell cycle arrest in human HepG2 cells assessed as accumulation at G2/M phase at 32 uM incubated for 24 hrs by annexin-V/FITC staining-based FACS flow cytometry analysis (reference value: 28.75 %); type: functional
Staphylococcus aureus [18] = assay: Induction of morphological changes in Staphylococcus aureus ATCC 29213 assessed as membrane creeping at 1 times MIC after 60 mins by SEM analysis; type: functional, organism-based; how it was run: as §1
HepG2 [19] = assay: Induction of cell cycle arrest in human HepG2 cells assessed as accumulation at S phase at 32 uM incubated for 24 hrs by annexin-V/FITC staining-based FACS flow cytometry analysis (reference value: 20.51 %); type: functional
HepG2 [20] = assay: Induction of cell cycle arrest in human HepG2 cells assessed as accumulation at Go/G1 phase at 64 uM incubated for 24 hrs by annexin-V/FITC staining-based FACS flow cytometry analysis (reference value: 54.61 %); type: functional
[21] = Drug localization in cell membrane of human HepG2 cells assessed as green fluorescent signal in presence of FITC-labelled peptide at 32 uM measured up to 8 hrs by DAPI staining based confocal microscopy; type: ADME, cell membranes; conditions: hepg2, 8 h
How it was run: (§2)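 HepG2 cells incubated with FITC-labelled peptide at 32 µM. Fluorescence distribution imaged by confocal laser-scanning microscopy at intervals (1, 4 and 8 h).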

HepG2 [22] = assay: Induction of morphological changes in human HepG2 cells assessed as decrease in adhesive monolayer at 32 uM after 24 hrs by inverted microscope analysis; type: functional, cell-based
HepG2 [23] = assay: Induction of apoptosis in human HepG2 cells assessed as nuclear fragmentation at 32 uM measured after 8 hrs by DAPI staining based confocal microscopy; type: functional, cell-based
How it was run: (§3)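 HepG2 cells treated with 32 µM peptide for 2, 4 or 8 h and stained with DAPI. Nuclear morphology imaged by confocal microscopy, with untreated cells as control.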

HepG2 [24] = assay: Induction of morphological changes in human HepG2 cells assessed as appearance of rounded cells at 32 uM after 24 hrs by SEM analysis; type: functional, cell-based
Cell membrane [25] = assay: Induction of cell membrane disruption in Staphylococcus aureus ATCC 29213 assessed as spread of fluorescent signal across membrane surface at 1 times MIC in presence of FITC-labelled compound after 30 mins by confocal laser-scanning microscope analysis; type: subcellular
Lipopolysaccharide (LPS) = assay: Displacement of BODIPYTM-TR-cadaverine from Escherichia coli O111:B4 LPS by fluorescence spectroscopic analysis; conditions: dose 0.25-4 µM
How it was run: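 LPS-binding dye displacement: LPS (25 µg/mL) and BODIPY-TR-cadaverine (2.5 µg/mL) in tris buffer pH 7.4. An equal volume of peptide solution was added and the rise in fluorescence was recorded at excitation 580 nm and emission 620 nm. Melittin served as positive control. Each test was run independently in triplicate.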

HepG2 [26] = assay: Induction of morphological changes in human HepG2 cells assessed as cytoskeleton damage at 32 uM after 24 hrs by SEM analysis; type: functional, cell-based
HepG2 [27] = assay: Induction of apoptosis in human HepG2 cells assessed as nuclei condensation at 32 uM incubated for 2 to 4 hrs by DAPI-staining based confocal microscopy analysis; type: functional, cell-based; conditions: time 2-4 hrs; how it was run: as §3
[28] = Drug localization in cytoplasm of human HepG2 cells assessed as fluorescent signal in presence of FITC-labelled peptide at 32 uM measured up to 8 hrs by DAPI staining based confocal microscopy; type: ADME, subcellular; conditions: hepg2, 8 h; how it was run: as §2

In the case of H-WGEAFSAGVHRLANGGNG-NH2, the Activity (HepG2 [1]) is reported as 2.26%, the Activity (HepG2 [2]) is reported as 31.61% and the Activity (Staphylococcus aureus [3]) is reported as “Active”. For the same substance, the Activity (Escherichia coli [4]) was “Active”, the Activity (HepG2 [5]) was 30.85% and the Activity (Cell membrane [6]) was 22.9%. For the same substance, the Activity (Escherichia coli [7]) was “Active”, the Activity (Cell membrane [8]) was “inactive” and the Activity (HepG2 [9]) was 1.06%. The Activity (Staphylococcus aureus [10]) was “Active”, the Activity (Escherichia coli [11]) was “Active” and the Activity (Staphylococcus aureus [12]) was “Active”. For the same substance, the Activity (Staphylococcus aureus [13]) was “Active”, the Activity (HepG2 [14]) was 52.45% and the Activity (Cell membrane [15]) was “Dose-dependent effect”. For the same substance, the Activity (HepG2 [16]) was “inactive”, the Activity (HepG2 [17]) was 29.33% and the Activity (Staphylococcus aureus [18]) was “Active”. It also gave an Activity (HepG2 [19]) of 25.26% and an Activity (HepG2 [20]) of 34.77%.
With H-WLRAFRRLVRRLARGLRR-NH2 the Activity (HepG2 [1]) was 77.66%, the Activity (HepG2 [2]) was 11.48% and the Drug uptake [21] was “Active”. For the same substance, the Activity (HepG2 [5]) was 5.67%, the Activity (Cell membrane [6]) was 91.1% and the Activity (HepG2 [22]) was “Active”. The Activity (Escherichia coli [7]) was “Active”, the Activity (HepG2 [23]) was “Active” and the Activity (HepG2 [9]) was 24.8%. For the same substance, the Activity (Staphylococcus aureus [10]) was “Active”, the Activity (Escherichia coli [11]) was “Active” and the Activity (Staphylococcus aureus [12]) was “Active”. The Activity (Staphylococcus aureus [13]) was “Active”, the Activity (HepG2 [14]) was 21.35% and the Activity (Cell membrane [15]) was “Dose-dependent effect”. For the same substance, the Activity (HepG2 [24]) was “Active”, the Activity (HepG2 [17]) was 21.23% and the Activity (Staphylococcus aureus [18]) was “Active”. The Activity (Cell membrane [25]) was “Active”, the Activity (Lipopolysaccharide (LPS)) was “Active” and the Activity (HepG2 [19]) was 33.17%. The Activity (HepG2 [26]) was “Active”, the Activity (HepG2 [27]) was “Active” and the Activity (HepG2 [20]) was 5.83%.
In the case of H-WLRAFRRLVRRLARLLRR-NH2, the Drug uptake [28] is reported as “Not Active”.
